In ChEMBL document CHEMBL1140245, “Identification of antitumor activity of pyrazole oxime ethers” (Bioorg Med Chem Lett, 2005):
≈ marks a conversion by molar mass, not a printed value.

What was measured:
HCT-15 = test: Cytotoxic activity against HCT15 cell line (human colon solid tumor cell line); assay type: functional, cell-based
XF498 = test: Cytotoxic activity against XF498 cell line (human CNS solid tumor); assay type: functional, cell-based
SK-MEL-2 = test: Cytotoxic activity against SKMEL-2 cell line; assay type: functional, cell-based, Homo sapiens
SK-OV-3 = test: Cytotoxic activity against SKOV-3 cell line (human solid ovarian tumor cell line); assay type: functional, cell-based
A549 [1] = test: Cytotoxic activity against A549 cell line (non-small cell lung carcinoma); assay type: functional, cell-based, Homo sapiens
HepG2 = test: In vitro antiproliferative activity against HepG2 cell line (human liver tumor) at 1 uM concentration; assay type: functional
Outline: (§1)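 Each cell line was exposed to test compound at a single concentration of 1 µM, and activity was reported as percent inhibition.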

MCF7 = test: In vitro antiproliferative activity against MCF-7 cell line (human breast tumor) at 1 uM concentration; assay type: functional; outline: as §1
A549 [2] = test: In vitro antiproliferative activity against A549 cell line (human lung tumor) at 1 uM concentration; assay type: functional; outline: as §1
MKN-45 = test: In vitro antiproliferative activity against MKN45 cell line (human stomach tumor) at 1 uM concentration; assay type: functional; outline: as §1
[3] = Homo sapiens, HCT-15, read-out: IC50
[4] = Homo sapiens, XF498, read-out: IC50
[5] = Homo sapiens, SK-MEL-2, read-out: IC50
[6] = Homo sapiens, SK-OV-3, read-out: IC50
[7] = Homo sapiens, A549, read-out: IC50

Compound	IC50 (HCT-15; [3])	IC50 (XF498; [4])	IC50 (SK-MEL-2; [5])	IC50 (SK-OV-3; [6])	IC50 (A549 [1]; [7])	inhibition at 1 µM (HepG2)	inhibition at 1 µM (MCF7)	inhibition at 1 µM (A549 [2])	inhibition at 1 µM (MKN-45)	also measured
Cc1nn(C)c(-n2cccn2)c1/C=N/OCc1ccc(C(=O)OC(C)(C)C)cc1	3.63 µg/mL (≈ 9.18 µM)	5.51 µg/mL (≈ 13.9 µM)	28.8 µg/mL (≈ 72.8 µM)	9.63 µg/mL (≈ 24.4 µM)	2.49 µg/mL (≈ 6.3 µM)	–	–	–	–	–
Cc1nn(C)c(Oc2ccccc2)c1/C=N/OCCN1CCN(Cc2ccc(C(=O)OC(C)(C)C)cc2)CC1	–	–	–	–	–	19.8%	32%	44.7%	19.2%	–
Cc1nn(C)c(Oc2ccc(Cl)cc2)c1/C=N/OCc1ccc(C(=O)OC(C)(C)C)cc1	0.01 µg/mL (≈ 0.0219 µM)	0.02 µg/mL (≈ 0.0439 µM)	18.8 µg/mL (≈ 41.2 µM)	0.28 µg/mL (≈ 0.614 µM)	0.1 µg/mL (≈ 0.219 µM)	–	–	–	–	–
CC(C)c1nn(-c2ccccc2)c(Oc2ccc(Cl)cc2)c1/C=N/OCc1ccc(C(=O)OC(C)(C)C)cc1	–	–	–	–	–	-14.7%	-4.9%	-10%	-27%	–
CISPLATIN	–	–	–	–	–	–	–	–	–	IC50 (HCT-15; hct-15): 6.91 µg/mL; IC50 (XF498; xf498): 3.47 µg/mL; IC50 (SK-MEL-2; sk-mel-2): 3.28 µg/mL; IC50 (SK-OV-3; sk-ov-3): 3.42 µg/mL; IC50 (A549 [1]; a549): 3.09 µg/mL
CCOC(=O)c1ccc(CO/N=C/c2c(C)nn(-c3ccccc3)c2Oc2ccc(Cl)cc2)cc1	–	–	–	–	–	-31.8%	12%	-9.9%	-17.8%	–
Cc1nn(C)c(Oc2ccccc2)c1/C=N/OCc1cccc(-c2ccccc2)c1C	–	–	–	–	–	-13.2%	24.4%	5%	-12.1%	–
Cc1nn(C)c(Oc2ccccc2)c1/C=N/OCCN1CCOCC1	–	–	–	–	–	-40.5%	5.4%	-19.4%	-28%	–
Cc1nn(C)c(Oc2ccccc2)c1/C=N/OCCN1CCCC1	–	–	–	–	–	-25%	7.7%	-8.2%	-24.2%	–
Cc1nn(-c2ccccn2)c(Oc2ccccc2)c1/C=N/OCc1ccc(C(=O)OC(C)(C)C)cc1	–	–	–	–	–	-25.1%	-14.8%	-9.1%	-9.8%	–
Cc1nn(C)c(-n2ccc3ccccc32)c1/C=N/OCc1ccc(C(=O)OC(C)(C)C)cc1	1.57 µg/mL (≈ 3.53 µM)	1.61 µg/mL (≈ 3.62 µM)	26.5 µg/mL (≈ 59.6 µM)	2.07 µg/mL (≈ 4.66 µM)	0.43 µg/mL (≈ 0.967 µM)	–	–	–	–	–
Cc1nn(C)c(-n2cccc2)c1/C=N/OCc1ccc(C(=O)OC(C)(C)C)cc1	2.48 µg/mL (≈ 6.29 µM)	2.67 µg/mL (≈ 6.77 µM)	24.9 µg/mL (≈ 63.1 µM)	3.91 µg/mL (≈ 9.91 µM)	1.64 µg/mL (≈ 4.16 µM)	–	–	–	–	–
Cc1c(CO/N=C/c2c(-c3ccccc3)nn(-c3ccccc3)c2Oc2ccc(Cl)cc2)cccc1-c1ccccc1	–	–	–	–	–	-14.8%	-17.5%	-10.1%	-15%	–
Cc1nn(C)c(Oc2ccccc2)c1/C=N/OCCN1CCCCC1	–	–	–	–	–	-29%	3.2%	-9.9%	-22.5%	–
Cc1ccc(CO/N=C/c2c(C)nn(C)c2Oc2ccccc2)cc1	–	–	–	–	–	8.4%	38.2%	29.1%	17.9%	–
Cc1nn(C)c(Oc2ccccc2)c1/C=N/OCCN(C)C	–	–	–	–	–	-36.1%	8.9%	-5.9%	-29%	–
Cc1nn(C)c(Oc2ccc(Cl)cc2)c1/C=N/OCc1ccc(C(F)(F)F)cc1	–	–	–	–	–	20.6%	16.4%	50.9%	27.6%	–
CC(C)c1nn(-c2ccccc2)c(Oc2ccc(Cl)cc2)c1/C=N/OCc1ccc(C(F)(F)F)cc1	–	–	–	–	–	-2.2%	-1.9%	-12.1%	-15.4%	–

Compound	IC50 (HCT-15; [3])	IC50 (XF498; [4])	IC50 (SK-MEL-2; [5])	IC50 (SK-OV-3; [6])	IC50 (A549 [1]; [7])	inhibition at 1 µM (HepG2)	inhibition at 1 µM (MCF7)	inhibition at 1 µM (A549 [2])	inhibition at 1 µM (MKN-45)	also measured
Cc1nn(-c2ccccc2)c(Oc2ccc(Cl)cc2)c1/C=N/OCc1ccc(C(=O)OC(C)(C)C)cc1	–	–	–	–	–	-31.1%	-8.4%	-6.1%	-9.9%	–
Cc1nn(C)c(N2CCOCC2)c1/C=N/OCc1ccc(C(=O)OC(C)(C)C)cc1	1.83 µg/mL (≈ 4.41 µM)	1.04 µg/mL (≈ 2.51 µM)	16.7 µg/mL (≈ 40.3 µM)	8.87 µg/mL (≈ 21.4 µM)	0.39 µg/mL (≈ 0.941 µM)	–	–	–	–	–
Cc1nn(C)c(Oc2ccccc2)c1/C=N/OCCN1CCN(Cc2ccc(C(F)(F)F)cc2)CC1	–	–	–	–	–	14.4%	37.7%	39.7%	15.4%	–
CCOC(=O)c1ccc(CO/N=C/c2c(C)nn(C)c2Oc2ccc(Cl)cc2)cc1	–	–	–	–	–	27.4%	33.9%	48.2%	20.9%	–
Cc1nn(C)c(Oc2ccccc2)c1/C=N/OCc1ccc([N+](=O)[O-])cc1	–	–	–	–	–	-2.8%	24%	39.4%	18.3%	–
COc1ccc(CO/N=C/c2c(C)nn(C)c2Oc2ccc(Cl)cc2)cc1	–	–	–	–	–	13.9%	37%	43.9%	28.1%	–
Cc1nn(C)c(N2CCCC2)c1/C=N/OCc1ccc(C(=O)OC(C)(C)C)cc1	0.1 µg/mL (≈ 0.251 µM)	0.12 µg/mL (≈ 0.301 µM)	14.4 µg/mL (≈ 36.2 µM)	3.19 µg/mL (≈ 8 µM)	0.13 µg/mL (≈ 0.326 µM)	–	–	–	–	–
Cc1nn(C)c(Oc2ccccc2)c1/C=N/OCc1ccc(C(F)(F)F)cc1	–	–	–	–	–	5.8%	30.5%	34.7%	11%	–
Cc1nn(C)c(-n2ccnc2)c1/C=N/OCc1ccc(C(=O)OC(C)(C)C)cc1	8.67 µg/mL (≈ 21.9 µM)	8.15 µg/mL (≈ 20.6 µM)	9.35 µg/mL (≈ 23.6 µM)	14.1 µg/mL (≈ 35.6 µM)	5.93 µg/mL (≈ 15 µM)	–	–	–	–	–
Cc1ccc(CO/N=C/c2c(C)nn(C)c2Oc2ccc(Cl)cc2)cc1	–	–	–	–	–	31.3%	30.7%	50%	30.4%	–
Cc1nn(C)c(N(C)C)c1/C=N/OCc1ccc(C(=O)OC(C)(C)C)cc1	6.22 µg/mL (≈ 16.7 µM)	3.87 µg/mL (≈ 10.4 µM)	23.9 µg/mL (≈ 64.3 µM)	9.06 µg/mL (≈ 24.3 µM)	2.76 µg/mL (≈ 7.41 µM)	–	–	–	–	–
COC(=O)c1ccc(CO/N=C/c2c(C)nn(C)c2Oc2ccc(Cl)cc2)cc1	–	–	–	–	–	20.3%	33.6%	49.9%	26.1%	–
Cc1nn(C)c(Oc2ccccc2)c1/C=N/OCCN1CCN(Cc2ccccc2)CC1	–	–	–	–	–	6.7%	23.4%	28.4%	10.5%	–
Cc1nn(C)c(Oc2ccc(Cl)cc2)c1/C=N/OCc1ccc([N+](=O)[O-])cc1	–	–	–	–	–	18.4%	27.1%	39.6%	24.6%	–
Cc1nn(C)c(Oc2ccccc2)c1/C=N/OCc1ccc(C(=O)OC(C)(C)C)cc1 [FENPYROXYMATE]	0.02 µg/mL (≈ 0.0474 µM)	0.04 µg/mL (≈ 0.0949 µM)	13.3 µg/mL (≈ 31.5 µM)	0.21 µg/mL (≈ 0.498 µM)	0.12 µg/mL (≈ 0.285 µM)	–	–	–	–	–
Cc1nn(C)c(Sc2ccccc2)c1/C=N/OCc1ccc(C(=O)OC(C)(C)C)cc1	0.26 µg/mL (≈ 0.594 µM)	0.28 µg/mL (≈ 0.64 µM)	4.91 µg/mL (≈ 11.2 µM)	0.92 µg/mL (≈ 2.1 µM)	0.13 µg/mL (≈ 0.297 µM)	–	–	–	–	–
COc1cccc(CO/N=C/c2c(C)nn(C)c2Oc2ccccc2)c1	–	–	–	–	–	-41.2%	8.4%	1%	-19.6%	–
COc1cccc2c1C(=O)c1c(O)c3c(c(O)c1C2=O)C[C@@](O)(C(=O)CO)C[C@@H]3O[C@H]1C[C@H](N)[C@H](O)[C@H](C)O1 [DOXORUBICIN]	0.28 µg/mL (≈ 0.515 µM)	0.09 µg/mL (≈ 0.166 µM)	0.07 µg/mL (≈ 0.129 µM)	0.09 µg/mL (≈ 0.166 µM)	0.05 µg/mL (≈ 0.092 µM)	–	–	–	–	–
